{"source": "ChEMBL document CHEMBL1123026", "about": "“Preparation and antiarthritic and analgesic activity of 4,5-diaryl-2-(substituted thio)-1H-imidazoles and their sulfoxides and sulfones” (1985)", "assay_type_in_all_cases": "functional", "key": {"[1]": {"system": "Mus musculus", "experiment": "Effective dose determined by mouse phenyl-p-benzoquinone writhing (PQW) assay after peroral administration", "details": "po", "how_it_was_run": "(§1)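 Fasted (17-21 h) female white mice, 5-20 per double-blind test, dosed orally with compound suspended in 1% methylcellulose. 0.20 mL aqueous 0.01% phenyl-p-benzoquinone given i.p. 6 min before a 10-min observation for stretching/writhing. ED50 (dose protecting 50% of mice) calculated by the moving-average method.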"}, "[2]": {"system": "Rattus norvegicus", "experiment": "Decrease in paw volume by the effect of compound at a dose of 50 mg/kg", "how_it_was_run": "(§2)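 Male Lewis rats (130-150 g) got 0.1 mL adjuvant (heat-killed Mycobacterium butyricum, 5 mg/mL in mineral oil) subplantar in the right hind paw and were left 2 weeks. Groups of 10 matched for severity were dosed orally by gavage (PVA-acacia vehicle, 10 mL/kg) for 7 days. Uninjected left hind paw volume was read the next day. % decrease = (arthritic control − treated)/(arthritic − nonarthritic control) × 100; Student's t-test.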"}, "[3]": {"system": "Rattus norvegicus", "experiment": "Effective dose determined against rat adjuvant arthritis after peroral administration", "details": "po", "how_it_was_run": "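Male Lewis rats (130-150 g) given 0.1 mL Mycobacterium butyricum adjuvant (5 mg/mL in mineral oil) s.c. into the right hind paw; arthritis developed for 2 weeks. Groups of 10 matched for severity were dosed orally by gavage in PVA-acacia vehicle (10 mL/kg) for 7 days. Uninjected left paw volume was measured the day after the last dose. Percent decrease was calculated vs arthritic and nonarthritic controls. ED50 was read from a visually fitted semilog dose-response line.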"}, "[4]": {"system": "Rattus norvegicus", "experiment": "Decrease in paw volume by the effect of compound at a dose of 75 mg/kg", "how_it_was_run": "as §2"}, "[5]": {"system": "Rattus norvegicus", "experiment": "Decrease in paw volume was evaluated at dose 9 mg/kg", "how_it_was_run": "as §2"}, "[6]": {"system": "Mus musculus", "experiment": "Effective dose by mouse phenyl-p-benzoquinone writhing (PQW)assay after peroral administration; highest dose was tested", "details": "po", "how_it_was_run": "as §1"}, "[7]": {"system": "Rattus norvegicus", "experiment": "Decrease in paw volume by the effect of compound at a dose of 100 mg/kg", "how_it_was_run": "as §2"}}}
{"smiles": "Fc1ccc(-c2nc(SC(F)F)[nH]c2-c2ccc(F)cc2)cc1", "values": [{"measurement": "ED50", "setting": "[1]", "result": "> 130", "unit": "mg/kg"}]}
{"smiles": "CS(=O)(=O)c1nc(-c2ccc(C(F)(F)F)cc2)c(-c2ccccc2)[nH]1", "values": [{"measurement": "ED50", "setting": "[1]", "result": "> 130", "unit": "mg/kg"}, {"measurement": "Decrease", "setting": "[2]", "result": 32, "unit": "%"}]}
{"smiles": "CS(=O)(=O)c1nc(-c2ccc(F)cc2)c(-c2ccc(F)cc2)[nH]1", "values": [{"measurement": "ED50", "setting": "[1]", "result": "> 130", "unit": "mg/kg"}]}
{"smiles": "CS(=O)(=O)c1nc(-c2ccc(Cl)cc2)c(-c2ccc(C(F)(F)F)cc2)[nH]1", "values": [{"measurement": "ED50", "setting": "[1]", "result": "> 135", "unit": "mg/kg"}]}
{"smiles": "Cl.Nc1ccc(-c2[nH]c(S(=O)(=O)C(F)(F)C(F)F)nc2-c2ccc(F)cc2)cc1", "values": [{"measurement": "ED50", "setting": "[3]", "result": "> 3", "unit": "mg/kg"}]}
{"smiles": "C=CCS(=O)(=O)c1nc(-c2ccc(OC)cc2)c(-c2ccc(OC)cc2)[nH]1", "values": [{"measurement": "ED50", "setting": "[3]", "result": 10, "unit": "mg/kg"}, {"measurement": "ED50", "setting": "[1]", "result": "> 130", "unit": "mg/kg"}]}
{"smiles": "CSc1nc(-c2ccc(Cl)cc2)c(-c2ccc(C(F)(F)F)cc2)[nH]1", "values": [{"measurement": "ED50", "setting": "[1]", "result": "> 130", "unit": "mg/kg"}]}
{"smiles": "[O-][S+](CCC(F)(F)F)c1nc(-c2ccccc2)c(-c2ccccc2)[nH]1", "note": "(stereo not given)", "values": [{"measurement": "ED50", "setting": "[3]", "result": "> 75", "unit": "mg/kg"}, {"measurement": "ED50", "setting": "[1]", "result": "> 130", "unit": "mg/kg"}]}
{"smiles": "Fc1ccc(-c2nc(SC(F)(F)C(F)F)[nH]c2-c2ccc(C(F)(F)F)cc2)cc1", "values": [{"measurement": "ED50", "setting": "[1]", "result": "> 130", "unit": "mg/kg"}]}
{"smiles": "COc1ccc(-c2nc(SCC(C)=O)[nH]c2-c2ccc(OC)cc2)cc1", "values": [{"measurement": "ED50", "setting": "[3]", "result": 10, "unit": "mg/kg"}]}
{"smiles": "CS(=O)(=O)c1nc(-c2cccc(F)c2)c(-c2ccccc2)[nH]1", "values": [{"measurement": "ED50", "setting": "[1]", "result": "> 130", "unit": "mg/kg"}, {"measurement": "Decrease", "setting": "[4]", "result": 32, "unit": "%"}]}
{"smiles": "FC(F)(F)Sc1nc(-c2ccc(Cl)c(Cl)c2)c(-c2ccccc2)[nH]1", "values": [{"measurement": "ED50", "setting": "[1]", "result": "> 130", "unit": "mg/kg"}]}
{"smiles": "CCSc1nc(-c2ccccc2)c(-c2ccccc2)[nH]1", "values": [{"measurement": "ED50", "setting": "[3]", "result": 100, "unit": "mg/kg"}, {"measurement": "ED50", "setting": "[1]", "result": "> 130", "unit": "mg/kg"}]}
{"smiles": "CSc1nc(-c2ccc(C(F)(F)F)cc2)c(-c2ccccc2)[nH]1", "values": [{"measurement": "ED50", "setting": "[1]", "result": "> 130", "unit": "mg/kg"}, {"measurement": "Decrease", "setting": "[5]", "result": 41, "unit": "%"}]}
{"smiles": "Fc1ccc(-c2nc(SC(F)(F)C(F)F)[nH]c2-c2ccc(F)cc2)cc1", "values": [{"measurement": "ED50", "setting": "[3]", "result": 0.05, "unit": "mg/kg"}, {"measurement": "ED50", "setting": "[1]", "result": "> 81", "unit": "mg/kg"}]}
{"smiles": "Cc1ccc(-c2nc(SC(F)(F)C(F)F)[nH]c2-c2ccc(C)cc2)cc1", "values": [{"measurement": "ED50", "setting": "[3]", "result": 27, "unit": "mg/kg"}, {"measurement": "ED50", "setting": "[1]", "result": "> 130", "unit": "mg/kg"}]}
{"smiles": "COc1ccc(-c2nc([S+]([O-])CC(C)=O)[nH]c2-c2ccc(OC)cc2)cc1", "note": "(stereo not given)", "values": [{"measurement": "ED50", "setting": "[3]", "result": 35, "unit": "mg/kg"}, {"measurement": "ED50", "setting": "[6]", "result": 135, "unit": "mg/kg"}]}
{"smiles": "CS(=O)(=O)c1nc(-c2ccc(F)cc2)c(-c2ccccc2)[nH]1", "values": [{"measurement": "ED50", "setting": "[3]", "result": "> 9", "unit": "mg/kg"}, {"measurement": "ED50", "setting": "[6]", "result": 135, "unit": "mg/kg"}]}
{"smiles": "O=S(=O)(CCC(F)(F)C(F)(F)F)c1nc(-c2ccccc2)c(-c2ccccc2)[nH]1", "values": [{"measurement": "ED50", "setting": "[3]", "result": "> 75", "unit": "mg/kg"}, {"measurement": "ED50", "setting": "[1]", "result": "> 130", "unit": "mg/kg"}]}
{"smiles": "[O-][S+](CCC(F)(F)C(F)(F)F)c1nc(-c2ccccc2)c(-c2ccccc2)[nH]1", "note": "(stereo not given)", "values": [{"measurement": "ED50", "setting": "[3]", "result": "> 75", "unit": "mg/kg"}, {"measurement": "ED50", "setting": "[1]", "result": "> 130", "unit": "mg/kg"}]}
{"smiles": "[O-][S+](CC(F)(F)C(F)(F)F)c1nc(-c2ccccc2)c(-c2ccccc2)[nH]1", "note": "(stereo not given)", "values": [{"measurement": "ED50", "setting": "[3]", "result": "> 75", "unit": "mg/kg"}, {"measurement": "ED50", "setting": "[1]", "result": "> 130", "unit": "mg/kg"}]}
{"smiles": "CSc1ccc(-c2[nH]c(SC(F)(F)C(F)F)nc2-c2ccc(F)cc2)cc1", "values": [{"measurement": "ED50", "setting": "[3]", "result": 1.6, "unit": "mg/kg"}, {"measurement": "ED50", "setting": "[1]", "result": "> 108", "unit": "mg/kg"}]}
{"smiles": "FC(F)C(F)(F)Sc1nc(-c2ccc(Cl)cc2)c(-c2ccccc2)[nH]1", "values": [{"measurement": "ED50", "setting": "[1]", "result": "> 130", "unit": "mg/kg"}]}
{"smiles": "COc1ccc(-c2nc(SC[S+](C)[O-])[nH]c2-c2ccc(OC)cc2)cc1", "note": "(stereo not given)", "values": [{"measurement": "ED50", "setting": "[3]", "result": 52, "unit": "mg/kg"}]}
{"smiles": "C[S+]([O-])c1nc(-c2cccc(F)c2)c(-c2ccccc2)[nH]1", "note": "(stereo not given)", "values": [{"measurement": "Decrease", "setting": "[7]", "result": 67, "unit": "%"}, {"measurement": "ED50", "setting": "[1]", "result": "> 130", "unit": "mg/kg"}]}
{"smiles": "CSc1nc(-c2ccc(Cl)cc2)c(-c2ccc(Cl)cc2)[nH]1", "values": [{"measurement": "ED50", "setting": "[3]", "result": 4, "unit": "mg/kg"}, {"measurement": "ED50", "setting": "[1]", "result": "> 135", "unit": "mg/kg"}]}
{"smiles": "CCOc1ccc(-c2[nH]c(S(C)(=O)=O)nc2-c2ccccc2)cc1", "values": [{"measurement": "ED50", "setting": "[1]", "result": "> 130", "unit": "mg/kg"}, {"measurement": "Decrease", "setting": "[2]", "result": 41, "unit": "%"}]}
{"smiles": "COc1ccc(-c2[nH]c(S(=O)(=O)C(F)(F)C(F)F)nc2-c2ccccc2Cl)cc1", "values": [{"measurement": "ED50", "setting": "[3]", "result": 6, "unit": "mg/kg"}]}
{"smiles": "CCCC[S+]([O-])c1nc(-c2ccccc2)c(-c2ccccc2)[nH]1", "note": "(stereo not given)", "values": [{"measurement": "ED50", "setting": "[3]", "result": "> 100", "unit": "mg/kg"}, {"measurement": "ED50", "setting": "[1]", "result": "> 130", "unit": "mg/kg"}]}
{"smiles": "COc1ccc(-c2[nH]c(SC(F)(F)C(F)F)nc2-c2ccc(F)cc2)cc1", "values": [{"measurement": "ED50", "setting": "[1]", "result": "> 130", "unit": "mg/kg"}]}
{"smiles": "COc1ccc(-c2[nH]c(SC(F)(F)C(F)F)nc2-c2ccccc2)cc1", "values": [{"measurement": "ED50", "setting": "[3]", "result": 30, "unit": "mg/kg"}, {"measurement": "ED50", "setting": "[1]", "result": "> 130", "unit": "mg/kg"}]}
{"smiles": "CCCS(=O)(=O)c1nc(-c2ccccc2)c(-c2ccccc2)[nH]1", "values": [{"measurement": "Decrease", "setting": "[7]", "result": 26, "unit": "%"}, {"measurement": "ED50", "setting": "[1]", "result": "> 130", "unit": "mg/kg"}]}
{"smiles": "FC(F)(F)C(F)(F)CSc1nc(-c2ccccc2)c(-c2ccccc2)[nH]1", "values": [{"measurement": "ED50", "setting": "[1]", "result": "> 135", "unit": "mg/kg"}]}
{"smiles": "FC(F)C(F)(F)Sc1nc(-c2ccc(Cl)c(Cl)c2)c(-c2ccccc2)[nH]1", "values": [{"measurement": "ED50", "setting": "[1]", "result": "> 130", "unit": "mg/kg"}]}
{"smiles": "COc1ccc(-c2nc(SCC(F)(F)F)[nH]c2-c2ccc(OC)cc2)cc1", "values": [{"measurement": "ED50", "setting": "[3]", "result": 35, "unit": "mg/kg"}, {"measurement": "ED50", "setting": "[1]", "result": "> 135", "unit": "mg/kg"}]}
{"smiles": "CCCCSc1nc(-c2ccccc2)c(-c2ccccc2)[nH]1", "values": [{"measurement": "ED50", "setting": "[3]", "result": "> 75", "unit": "mg/kg"}, {"measurement": "ED50", "setting": "[1]", "result": "> 130", "unit": "mg/kg"}]}
{"smiles": "CCS(=O)(=O)c1nc(-c2ccccc2)c(-c2ccccc2)[nH]1", "values": [{"measurement": "Decrease", "setting": "[7]", "result": 32, "unit": "%"}, {"measurement": "ED50", "setting": "[1]", "result": "> 135", "unit": "mg/kg"}]}
{"smiles": "FCC(F)(F)Sc1nc(-c2ccccc2)c(-c2ccccc2)[nH]1", "values": [{"measurement": "ED50", "setting": "[3]", "result": 2, "unit": "mg/kg"}, {"measurement": "ED50", "setting": "[1]", "result": "> 135", "unit": "mg/kg"}]}
{"smiles": "C[S+]([O-])c1nc(-c2cccc(Cl)c2)c(-c2ccccc2)[nH]1", "note": "(stereo not given)", "values": [{"measurement": "ED50", "setting": "[1]", "result": "> 130", "unit": "mg/kg"}, {"measurement": "Decrease", "setting": "[4]", "result": 77, "unit": "%"}]}
{"smiles": "CSc1nc(-c2ccc(Cl)cc2)c(-c2ccc(F)cc2)[nH]1", "values": [{"measurement": "ED50", "setting": "[1]", "result": "> 130", "unit": "mg/kg"}]}
